LMPTP block = LMPTP (human) inhibition; P24666; recombinant LMPTP-A, OMFP fluorogenic substrate, fluorescence intensity; inhibition, % at 20 µM; 360,000 tested, 0.22% active; AID 651560;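 active means compounds that cut the enzyme signal by at least half of the control window in the single-dose screen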;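 further: plate controls were DMSO wells with enzyme plus substrate for no effect and substrate without enzyme for full effect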
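Test system: LMPTP-A phosphatase enzyme. Amount: LMPTP-A at 0.625 nM final in the reaction. Reagent: OMFP substrate, 400 µM final. Times: 50 min at room temperature. Signal: endpoint fluorescence intensity from OMFP dephosphorylation. Read-out basis: % inhibition. Benchmarks: no-enzyme and uninhibited controls.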
Rpn11 block = blocks the human proteasome subunit Rpn11; O00487; human 26S proteasome, Ub4-pepOG fluorescence polarization; 20S core pre-blocked with epoxomicin; inhibition, % at 20 µM; 360,000 tested, 0.59% active;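 active means inhibition at 20 µM, scaled to each plate's controls, above about 33%, limit read from the data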
STEP inh = blocks human striatal-enriched tyrosine phosphatase. P54829. recombinant STEP, OMFP fluorogenic substrate, fluorescence. inhibition, % at 20 µM. 360,000 tested, 0.25% active;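 active means inhibition at 20 µM, scaled per plate between control wells, above about 37%, limit read from the data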;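 further: 0% = DMSO with enzyme and substrate and 100% = substrate only without enzyme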
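Material: STEP (striatal-enriched tyrosine phosphatase) enzyme, cell-free | Medium: 50 mM Bis-Tris pH 6.0 with 2.5 mM DTT and 0.005% Tween 20 | Read-out: Percent inhibition scaled to no-enzyme and uninhibited-enzyme controls, plate-pattern corrected | Signal: Fluorescence read at 480 nm ex / 540 nm em | Times: 20 min reaction, room temperature, in the dark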
Scp1 inh = inhibitors of human Scp-1 phosphatase. Q9GZU7. 340,000 tested, 0.88% active. Recombinant Scp1, phosphopeptide, malachite green phosphate absorbance. AID 493091. inhibition, % at 20 µM;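 active means inhibition above about 50% at 20 µM, limit read from the data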;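 further: plate controls were DMSO wells with enzyme for no effect and wells lacking enzyme for full effect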
Target sequence (Q9GZU7 76-261 limits assumed): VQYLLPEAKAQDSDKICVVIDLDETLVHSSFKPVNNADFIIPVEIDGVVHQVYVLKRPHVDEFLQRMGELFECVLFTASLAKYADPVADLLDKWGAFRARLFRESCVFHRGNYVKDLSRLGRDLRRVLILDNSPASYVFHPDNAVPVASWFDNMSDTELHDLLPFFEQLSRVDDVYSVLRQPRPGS
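Material – SCP-1 phosphatase catalytic domain, residues 76-261 · Buffer or medium – Acidic Tris acetate buffer with magnesium and detergent · Also added – Phospho 17-mer peptide substrate · Compound – single 20 µM dose, 1% DMSO · Times – 45 min room-temperature reaction, 5 min colour, 30 min stabiliser · Technique – Phosphate-binding colour reagent, absorbance read at 630 nm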
DNMT1 block = inhibitors of human DNMT1. P26358. DNMT1 molecular beacon, Hinp1I cleavage, fluorescence. inhibition (reported as % activation of signal), % at 10 µM. 360,000 tested, 0.83% active. AID 588458; in the data active means inhibition above about 50%
STEP inh conf = confirmation of human STEP phosphatase inhibitors. shares compounds with STEP inh. recombinant STEP, OMFP fluorogenic substrate, fluorescence. inhibition, % at 20 µM. 520 tested, 32% active; call rule not given here;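 further: 0% = enzyme with substrate plus DMSO and 100% = substrate without enzyme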
* marks the source's active call; other numbers are inactive results; nt = no result shown. An excerpt weighted towards active compounds, which were near 2% of everything screened.

SMILES | LMPTP block | Rpn11 block | STEP inh | Scp1 inh | DNMT1 block | STEP inh conf
C[C@@H]1CN([C@@H](C)CO)C(=O)c2cc(C#Cc3ccccc3)cnc2O[C@H]1CN(C)C(=O)c1ccccc1F | -1 | -8 | 4 | nt | 1 | nt
O=C(Nc1ccc(C(F)(F)F)cc1)c1cc(S(=O)(=O)NCC2COc3ccccc3O2)ccc1F (stereo unspecified) | 4 | -1 | -2 | -10 | -26 | nt
CN1OC[C@@H]2CN(S(=O)(=O)c3ccccc3)[C@H](c3ccc(-n4ccnc4)cc3)C[C@@H]21 | -2 | -10 | -1 | nt | 1 | nt
COc1ccc(OCC(=O)Nc2ccc3oc(-c4ccncc4)nc3c2)cc1 | 4 | 26 | 49* | 34 | -2 | 11
COc1cc(C(=S)N2CCCCC2)ccc1O | 0 | 7 | 98* | 0 | 8 | 75*
COC(=O)c1ccc(OC(=O)/C=C/c2ccco2)cc1 | 7 | -1 | 11 | 10 | 17 | nt
Cc1cc(C)c2nc(-c3ccccn3)cc(C(=O)Nc3ccc(S(=O)(=O)Nc4onc(C)c4C)cc3)c2c1 | 4 | 6 | 41* | 28 | 68* | 72*

Screening data (PubChem BioAssay)
